Test results from ChEMBL document CHEMBL5113533 (J Med Chem, 2022).
Activity calls are given as the source filed them. The calls are words filed in the database; no cut-off is given here.

Columns and labels:
THP-1 [1] = assay: Antiinflammatory activity against Escherichia coli induced human THP-1 cells assessed as reduction in proinflammatory phenotype at 1 uM for 1 hr followed by Escherichia coli stimulation and measured upto 24 hrs by MALDI-TOF MS analysis; type: functional, cell-based
Summary of the method: (§1)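 THP-1 cells pre-treated with compound for 1 h, then infected with live E. coli (MOI 2), spun 500g 5 min, left 15 or 30 min for uptake, then 100 μg/mL gentamicin for 1 h and 20 μg/mL gentamicin thereafter, up to 24 h. Pellets frozen on dry ice, thawed, washed in 100 mM Tris–HCl pH 7.5 at 4 °C, and read by MALDI-TOF MS as the normalized m/z 4964/4632 ratio.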

[2] = biological target: MAP kinase-activated protein kinase 2 (Homo sapiens) (UniProt P49137); assay: Inhibition of MK2 in Escherichia coli -stimulated human THP-1 cells assessed as reduction in p38alpha MAPK phosphorylation at 1 uM pretreated for 1 hr followed by Escherichia coli stimulation and measured up to 15 mins by western blot analysis; type: cell-based; settings: time 1.15 hrs
[3] = biological target: Mitogen-activated protein kinase 14 (Homo sapiens) (UniProt Q16539); assay: Binding affinity to P38alpha (unknown origin) measured at 0.05 to 333.33 nM after 600 secs by SPR analysis; settings: dose 0.05-333.33 nM, time 600.0 sec
Summary of the method: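 Biotinylated avidin-p38α was captured on a streptavidin chip from 50 μg/mL, reaching about 7719 RU. A 10-point series (0.05–333.33 nM) ran multicycle at 2 °C against a control surface: 90 s injection at 30 μL/min, then 600 s dissociation.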

THP-1 [4] = assay: Antiinflammatory activity against LPS-stimulated human THP-1 cells assessed as disappearance inflammatory phenotype at 5 uM pretreated for 1 hr followed by LPS stimulation and measured upto 24 hrs by ELISA analysis; type: functional, cell-based
THP-1 [5] = assay: Antiinflammatory activity against LPS-stimulated human THP-1 cells assessed as reduction in TNFalpha level pretreated for 1 hr followed by LPS stimulation and measured upto 24 hrs by ELISA analysis; type: functional, cell-based
Summary of the method: (§2)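 THP-1 cells pre-treated with compound for 1 h (5 μM or 1 μM, depending on the compound), then stimulated with 100 ng/mL LPS. Culture supernatant was taken at 24 h, and TNF-α, IL-6 or IL-1β was measured by sandwich ELISA at 450 nm with 540 nm correction; four biological replicates.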

THP-1 [6] = assay: Antiinflammatory activity against LPS-stimulated human THP-1 cells assessed as reduction in IL-6 level pretreated for 1 hr followed by LPS stimulation and measured upto 24 hrs by ELISA analysis; type: functional, cell-based; summary of the method: as §2
THP-1 [7] = assay: Antiinflammatory activity against LPS-stimulated human THP-1 cells assessed as reduction in IL-1beta level pretreated for 1 hr followed by LPS stimulation and measured upto 24 hrs by ELISA analysis; type: functional, cell-based; summary of the method: as §2
THP-1 [8] = assay: Antiinflammatory activity against LPS-stimulated human THP-1 cells assessed as TNF-alpha secretion pretreated for 1 hr followed by LPS stimulation and measured upto 24 hrs by ELISA analysis; type: functional, cell-based; summary of the method: as §2
THP-1 [9] = assay: Antiinflammatory activity against Escherichia coli induced human THP-1 cells assessed as reduction in proinflammatory phenotype at 5 uM for 1 hr followed by Escherichia coli stimulation and measured upto 24 hrs by MALDI-TOF MS analysis; type: functional, cell-based; summary of the method: as §1
THP-1 [10] = assay: Inhibition of P38 MAPK pathway in Escherichia coli-stimulated human THP-1 cells assessed as reduction in TNFalpha expression at 5 uM pretreated for 1 hr followed by Escherichia coli stimulation and measured up to 24 hrs by ELISA analysis
Summary of the method: (§3)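 THP-1 cells pre-treated 1 h with 5 μM compound, then infected with live E. coli (MOI 2), followed by gentamicin killing of extracellular bacteria. TNF-α, IL-6 or IL-1β in supernatant measured by ELISA at 24 h, absorbance at 450 nm with 540 nm correction.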

THP-1 [11] = assay: Inhibition of P38 MAPK pathway in Escherichia coli-stimulated human THP-1 cells assessed as reduction in IL-6 expression at 5 uM pretreated for 1 hr followed by Escherichia coli stimulation and measured up to 24 hrs by ELISA analysis; summary of the method: as §3
THP-1 [12] = assay: Inhibition of P38 MAPK pathway in Escherichia coli-stimulated human THP-1 cells assessed as reduction in IL-1beta expression at 5 uM pretreated for 1 hr followed by Escherichia coli stimulation and measured upto 24 hrs by ELISA analysis; summary of the method: as §3
THP-1 [13] = assay: Inhibition of human Escherichia coli stimulated monocyte activation in human THP-1 cells assessed as increase in ROCK1 expression level at 5 uM pretreated for 1 hr and measured up to 24 hrs; type: functional, cell-based
Summary of the method: (§4)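 THP-1 cells pre-treated 1 h with 5 μM compound, then live E. coli up to 24 h. Label-free quantitative proteomics: S-Trap digestion (TCEP reduction, N-ethylmaleimide alkylation, trypsin 2 h at 47 °C), Orbitrap LC–MS/MS with a 180 min gradient. Changes called at FDR <0.05 and 1.5-fold.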

THP-1 [14] = assay: Inhibition of human Escherichia coli stimulated monocyte activation in human THP-1 cells assessed as increase in Filamin-B expression level at 5 uM pretreated for 1 hr and measured up to 24 hrs; type: functional, cell-based; summary of the method: as §4
THP-1 [15] = assay: Inhibition of human Escherichia coli stimulated monocyte activation in human THP-1 cells assessed as decrease in CD14 expression level at 5 uM pretreated for 1 hr and measured up to 24 hrs; type: functional, cell-based
THP-1 [16] = assay: Inhibition of human Escherichia coli stimulated monocyte activation in human THP-1 cells assessed as decrease in CD44 expression level at 5 uM pretreated for 1 hr and measured up to 24 hrs; type: functional, cell-based
THP-1 [17] = assay: Inhibition of human Escherichia coli stimulated monocyte activation in human THP-1 cells assessed as decrease in ICAM-1 expression level at 5 uM pretreated for 1 hr and measured up to 24 hrs; type: functional, cell-based
THP-1 [18] = assay: Inhibition of human Escherichia coli stimulated monocyte activation in human THP-1 cells assessed as decrease in IL-1beta expression level at 5 uM pretreated for 1 hr and measured up to 24 hrs; type: functional, cell-based; summary of the method: as §4
THP-1 [19] = assay: Inhibition of human Escherichia coli stimulated monocyte activation in human THP-1 cells assessed as decrease in MMP9 expression level at 5 uM pretreated for 1 hr and measured up to 24 hrs; type: functional, cell-based; summary of the method: as §4
THP-1 [20] = assay: Inhibition of human Escherichia coli stimulated monocyte activation in human THP-1 cells assessed as decrease in TLR2 expression level at 5 uM pretreated for 1 hr and measured up to 24 hrs; type: functional, cell-based; summary of the method: as §4
THP-1 [21] = assay: Inhibition of human Escherichia coli stimulated monocyte activation in human THP-1 cells assessed as upregulation of MMP9 expression level at 5 uM pretreated for 1 hr and measured up to 24 hrs; type: functional, cell-based; summary of the method: as §4
THP-1 [22] = assay: Inhibition of human Escherichia coli stimulated monocyte activation in human THP-1 cells assessed as […] of CD44 expression level at 5 uM pretreated for 1 hr and measured up to 24 hrs; type: functional, cell-based
THP-1 [23] = assay: Inhibition of human Escherichia coli stimulated monocyte activation in human THP-1 cells assessed as suppression of CD11c expression level at 5 uM pretreated for 1 hr and measured up to 24 hrs by flow cytometric analysis; type: functional, cell-based
THP-1 [24] = assay: Inhibition of human Escherichia coli stimulated monocyte activation in human THP-1 cells assessed as suppression of CD14 expression level at 5 uM pretreated for 1 hr and measured up to 24 hrs; type: functional, cell-based
THP-1 [25] = assay: Inhibition of human Escherichia coli stimulated monocyte activation in human THP-1 cells assessed as suppression of CD49a expression level at 5 uM pretreated for 1 hr and measured up to 24 hrs by flow cytometric analysis; type: functional, cell-based
THP-1 [26] = assay: Inhibition of human Escherichia coli stimulated monocyte activation in human THP-1 cells assessed as suppression of CD54 expression level at 5 uM pretreated for 1 hr and measured up to 24 hrs by flow cytometric analysis; type: functional, cell-based
THP-1 [27] = assay: Inhibition of cell adhesion in human Escherichia coli stimulated-THP-1 cells by crystal violet staining based assay; type: functional
Summary of the method: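 E. coli-stimulated THP-1 cells washed twice with PBS, fixed 15 min in 4% paraformaldehyde, stained 10 min with 5 mg/mL crystal violet, lysed 30 min in 2% SDS. Absorbance read at 550 nm; four biological replicates.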

OCI-AML2 [28] = assay: Antiinflammatory activity against Escherichia coli-stimulated human OCI-AML2 cells assessed reduction in TNFalpha level measured at 24 hrs by ELISA analysis; type: functional, cell-based
Summary of the method: (§5)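 OCI-AML2 cells stimulated with live E. coli (MOI 2, gentamicin protection). TNF-α, IL-6 and IL-1β in culture supernatant measured by ELISA at 24 h post-treatment, 450 nm with 540 nm correction, four biological replicates.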

OCI-AML2 [29] = assay: Antiinflammatory activity against Escherichia coli-stimulated human OCI-AML2 cells assessed reduction in IL-6 level measured at 24 hrs by ELISA analysis; type: functional, cell-based; summary of the method: as §5
OCI-AML2 [30] = assay: Antiinflammatory activity against Escherichia coli-stimulated human OCI-AML2 cells assessed reduction in IL-1beta level measured at 24 hrs by ELISA analysis; type: functional, cell-based; summary of the method: as §5
Monocyte = assay: Antiinflammatory activity against LPS-stimulated human primary monocyte cells assessed reduction in TNFalpha level measured at 24 hrs by ELISA analysis; type: functional, cell-based
Summary of the method: (§6)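 CD14+ monocytes from healthy-donor blood (Lymphoprep, then pan-monocyte isolation) or patient AML cells (cultured in IMDM with 20% FBS, IL-3 and SCF). Cells pre-treated 1 h with 5 μM or 1 μM compound, then 100 ng/mL LPS; TNF-α in supernatant measured by ELISA at 24 h. Four (monocytes) or two (AML) biological replicates, error shown as SD.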

[31] = biological target: MAP kinase-activated protein kinase 2 (Homo sapiens) (UniProt P49137); assay: Inhibition of MK2 in Escherichia coli -stimulated human THP-1 cells assessed as reduction in p38alpha MAPK phosphorylation at 5 uM pretreated for 1 hr followed by Escherichia coli stimulation and measured up to 15 mins by western blot analysis; type: cell-based; settings: time 1.15 hrs
NCI-H929 = assay: Inhibition of MK2 in Escherichia coli-stimulated human NCI-H929 cells assessed as reduction in MK2 phosphorylation pretreated for 1 hr followed by Escherichia coli stimulation and measured up to 15 mins by western blot analysis; type: cell-based; settings: time 1.15 hrs
OCI-AML2 [32] = assay: Inhibition of MK2 in Escherichia coli-stimulated human OCI-AML2 cells assessed as reduction inMK2 phosphorylation pretreated for 1 hr followed by Escherichia coli stimulation and measured up to 15 mins by western blot analysis; type: cell-based; settings: time 1.15 hrs
[33] = tested on: Acute myeloid leukemic cell; assay: Antiinflammatory activity against LPS-stimulated patient derived primary AML cells assessed reduction in TNFalpha level measured at 24 hrs by ELISA analysis; type: functional, cell-based; settings: Homo sapiens; summary of the method: as §6
[34] = biological target: Mitogen-activated protein kinase 14 (Homo sapiens) (UniProt Q16539); settings: THP-1, dose 5.0 µM, time 1.15 hrs
[35] = biological target: Mitogen-activated protein kinase 14 (Homo sapiens) (UniProt Q16539); settings: THP-1, dose 5.0 µM, time 1.15 hrs; remark: listed apart in the source

Sequence of Mitogen-activated protein kinase 14 (Homo sapiens) (Q16539 whole entry): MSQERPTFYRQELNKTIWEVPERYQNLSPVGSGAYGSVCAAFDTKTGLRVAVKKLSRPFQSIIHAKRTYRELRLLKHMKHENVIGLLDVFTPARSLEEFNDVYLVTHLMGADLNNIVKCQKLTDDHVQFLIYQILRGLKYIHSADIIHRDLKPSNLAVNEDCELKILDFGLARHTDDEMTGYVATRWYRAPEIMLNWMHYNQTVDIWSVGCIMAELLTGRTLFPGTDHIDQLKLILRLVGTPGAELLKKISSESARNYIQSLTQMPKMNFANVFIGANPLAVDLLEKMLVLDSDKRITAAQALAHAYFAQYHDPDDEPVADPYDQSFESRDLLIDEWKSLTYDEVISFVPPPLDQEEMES
Sequence of MAP kinase-activated protein kinase 2 (Homo sapiens) (P49137 whole entry, looked up): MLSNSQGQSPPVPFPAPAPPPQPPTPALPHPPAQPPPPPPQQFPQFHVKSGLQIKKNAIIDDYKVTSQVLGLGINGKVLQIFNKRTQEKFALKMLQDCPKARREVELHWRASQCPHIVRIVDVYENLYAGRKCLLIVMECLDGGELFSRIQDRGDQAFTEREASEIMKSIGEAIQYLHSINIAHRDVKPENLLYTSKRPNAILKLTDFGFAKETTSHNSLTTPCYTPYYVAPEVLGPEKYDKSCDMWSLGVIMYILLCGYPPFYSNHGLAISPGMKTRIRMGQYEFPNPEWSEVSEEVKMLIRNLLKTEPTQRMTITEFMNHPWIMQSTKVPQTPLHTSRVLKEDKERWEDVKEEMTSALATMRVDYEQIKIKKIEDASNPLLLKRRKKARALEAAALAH

SMILES: Cc1c(F)cc(C(=O)NC2CC2)cc1-c1ccc(C(=O)NCC(C)(C)C)cn1
- Activity (THP-1 [1]): Active
- inhibition [2]: Active

SMILES: Cc1ccc(C(=O)Nc2ccc(CN3CCN(C)CC3)c(C(F)(F)F)c2)cc1C#Cc1cnc2cccnn12
- Activity [3]: Active

SMILES: Cc1cn(-c2cc(NC(=O)c3ccc(C)c(Nc4nccc(-c5cccnc5)n4)c3)cc(C(F)(F)F)c2)cn1 [NILOTINIB]
- Activity (THP-1 [4]): Active
- Activity (THP-1 [5]): Active
- Activity (THP-1 [6]): Active
- Activity (THP-1 [7]): Active
- IC50 (THP-1 [8]): 400 nM
- Activity (THP-1 [9]): Active
- inhibition (THP-1 [10]): Active
- inhibition (THP-1 [11]): Active
- inhibition (THP-1 [12]): Active
- inhibition (THP-1 [13]): Active
- inhibition (THP-1 [14]): Active
- inhibition (THP-1 [15]): Active
- inhibition (THP-1 [16]): Active
- inhibition (THP-1 [17]): Active
- inhibition (THP-1 [18]): Active
- inhibition (THP-1 [19]): Active
- inhibition (THP-1 [20]): Active
- inhibition (THP-1 [21]): Active
- inhibition (THP-1 [22]): Active
- inhibition (THP-1 [23]): Active
- inhibition (THP-1 [24]): Active
- inhibition (THP-1 [25]): Active
- inhibition (THP-1 [26]): Active
- inhibition (THP-1 [27]): Active
- Activity (OCI-AML2 [28]): Active
- Activity (OCI-AML2 [29]): Active
- Activity (OCI-AML2 [30]): Active
- Activity (Monocyte): Active
- inhibition [31]: Active
- Activity [3]: Active
- inhibition (NCI-H929): Active
- inhibition (OCI-AML2 [32]): Active
- Activity [33]: Active
- Tm [34]: 55.1 °C
- Tm [35]: 60.7 °C
